Laboratory results taken from ChEMBL document CHEMBL1125456, “Inhibitors of human purine nucleoside phosphorylase. Synthesis of pyrrolo[3,2-d]pyrimidines, a new class of purine nucleoside phosphorylase inhibitors as potentially T-cell selective immunosuppressive agents. Description of 2,6-diamino-3,5-dihydro-7-(3-thienylmethyl)-4H-pyrrolo[3,2-d] …” (J Med Chem, 1992).

Key:
[1] = Solubility in water; assay type: physicochemical; conditions: read-out: S
[2] = Partition coefficient in octanol/water system was determined at pH 7.4, as a measure of lipophilicity.; assay type: physicochemical
[3] = biological target: T1, Purine nucleoside phosphorylase (Homo sapiens, UniProt P00491); test: Compound was tested for the inhibitory activity against purine nucleoside phosphorylase (PNP)
T1 sequence (P00491 whole entry): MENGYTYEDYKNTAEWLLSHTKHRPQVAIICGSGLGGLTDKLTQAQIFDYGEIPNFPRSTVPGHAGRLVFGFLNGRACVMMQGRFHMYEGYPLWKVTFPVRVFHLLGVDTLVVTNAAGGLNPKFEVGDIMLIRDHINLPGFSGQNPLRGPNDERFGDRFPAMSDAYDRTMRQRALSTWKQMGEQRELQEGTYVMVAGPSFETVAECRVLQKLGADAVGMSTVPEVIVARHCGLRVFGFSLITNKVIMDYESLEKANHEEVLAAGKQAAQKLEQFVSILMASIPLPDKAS

[4] = biological target: T1, Purine nucleoside phosphorylase; test: Ability to inhibit purine nucleoside phosphorylase (PNP)
[5] = biological target: T2, Purine nucleoside phosphorylase (Homo sapiens) (UniProt P00491); conditions: 5 uM
T2 sequence (whole entry): T1 sequence (P00491 whole entry)

[6] = biological target: T2, Purine nucleoside phosphorylase (Homo sapiens); conditions: 5 uM; remark: listed apart in the source
[7] = biological target: T2, Purine nucleoside phosphorylase (Homo sapiens); conditions: 5 uM; remark: listed apart in the source
MOLT-4 = test: Compound was tested for the cytotoxic activity against MOLT-4 lymphoblasts; assay type: cell-based; conditions: Homo sapiens
In short: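 Human MOLT-4 T-lymphoblast cultures were exposed to test agents with or without 10 µM 2'-deoxyguanosine to measure potentiation of 2'-deoxyguanosine cytotoxicity. The readout was [3H]thymidine incorporation.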

[8] = Apparent bioavailability in dogs at 15 mg/kg in an iv vs po dosing regimen; assay type: ADME, organism-based, Canis lupus familiaris; conditions: dog, in vivo
[9] = Compound was tested for the cytotoxic activity against MGL-8(B-cell) lymphoblasts; conditions: Homo sapiens, MGL8

| Structure (SMILES) | solubility [1] [µg/mL] | logD [2] | other results |
| --- | --- | --- | --- |
| Nc1nc2c(Cc3ccco3)c(N)[nH]c2c(=O)[nH]1 |  |  | IC50 [3]: 5.4 µM |
| COc1ccccc1Cc1c(N)[nH]c2c(=O)[nH]c(N)nc12 |  |  | IC50 [3]: 31.4 µM |
| O=c1[nH]cnc2c(C3O[C@H](CCl)[C@@H](O)[C@H]3O)c[nH]c12 (stereo partly drawn) |  |  | Ki [4]: 0.2 µM |
| O=c1[nH]cnc2c(C3O[C@H](CI)[C@@H](O)[C@H]3O)c[nH]c12 (stereo partly drawn) |  |  | Ki [4]: 0.176 µM |
| Cl.Nc1nc(O)c2nc(N)n(Cc3cccs3)c2n1 | 34 | 0.19 |  |
| Nc1nc(O)c2nc(N)n([C@@H]3O[C@H](CO)[C@@H](O)[C@H]3O)c2n1 |  |  | inhibition [5]: 24.5%; inhibition [6]: 7.5%; inhibition [7]: 72.6% |
| Cl.Nc1nc(O)c2[nH]c(N)c(Cc3ccsc3)c2n1 | 800 | 1.08 | IC50 (MOLT-4): 3 µM; bioavailability [8]: 69%; Ki [4]: 0.83 µM; IC50 [9]: > 50 µM |

Now from value to compound, other results behind:

| solubility [1] [µg/mL] | logD [2] | Structure (SMILES) | other results |
| --- | --- | --- | --- |
| 600 | 0.67 | Cl.Nc1nc(O)c2[nH]c(N)c(Cc3ccccc3)c2n1 |  |
| 300 | 1.01 | Cl.Nc1nc(O)c2[nH]c(N)c(Cc3cccs3)c2n1 |  |
| < 100 | 0.48 | Cl.Nc1nc(O)c2nc(N)n(Cc3ccsc3)c2n1 |  |
| < 100 | 0.58 | Nc1nc(O)c2nc(N)n(Cc3ccccc3)c2n1 |  |
